From PubChem BioAssay
A selection: hits, their analogues and other compounds. The true share with any hit is near 4.3%.
SR-BI HDL uptake: inhibitors of SR-BI mediated HDL lipid uptake, primary screen, ldlA[mSR-BI] cells, fluorescence, single point. Scavenger receptor class B member 1 (Mus musculus), Q61009. ldlA[mSR-BI] CHO cells, DiI-HDL uptake fluorescence, 3 h. inhibition, % at 12.5 µM. 320,000 compounds, 0.96% hits. AID 488896, 2010;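 active = mean replicate inhibition of at least 70% and a set share of replicates each scoring 70 or more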
Target sequence (Q61009 whole entry, looked up): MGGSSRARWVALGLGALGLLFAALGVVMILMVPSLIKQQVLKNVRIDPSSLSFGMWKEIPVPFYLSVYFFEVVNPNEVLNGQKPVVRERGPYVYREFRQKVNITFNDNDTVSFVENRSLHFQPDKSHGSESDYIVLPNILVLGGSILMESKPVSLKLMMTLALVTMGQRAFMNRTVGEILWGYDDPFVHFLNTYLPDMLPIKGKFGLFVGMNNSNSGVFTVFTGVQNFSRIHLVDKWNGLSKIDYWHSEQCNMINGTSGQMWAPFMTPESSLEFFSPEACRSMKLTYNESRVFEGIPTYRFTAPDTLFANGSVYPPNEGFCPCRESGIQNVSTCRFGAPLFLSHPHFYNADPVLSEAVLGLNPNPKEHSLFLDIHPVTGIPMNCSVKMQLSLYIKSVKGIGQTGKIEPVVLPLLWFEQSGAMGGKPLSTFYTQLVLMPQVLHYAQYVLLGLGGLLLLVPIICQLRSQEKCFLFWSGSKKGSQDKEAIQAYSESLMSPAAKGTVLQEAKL
Hep lipid drop: inhibitors of hepatocyte lipid droplet formation, primary screen, imaging, high-throughput imaging, BODIPY stain; 240,000 compounds, 0.4% hits; AML12 mouse hepatocytes, oleate lipid droplets; AID 1656, 2009; inhibition, % at 6.5 µM;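 active = lipid droplet intensity inhibited by at least 50%, with more than 500 cells counted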
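System: AML12 hepatocytes (mouse). Probe or stimulus: oleic acid at 100 µM to induce lipid droplet formation. Times: overnight treatment with compound plus oleate. Detection: Image-based BODIPY and DAPI two-channel analysis. Evaluation: percent inhibition of filter-corrected integrated lipid droplet intensity per well.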
SR-BI uptake up: activators of SR-BI mediated DiI-HDL uptake, primary screen, ldlA[mSR-BI] CHO cells, DiI fluorescence; 320,000 compounds, 0.096% hits; AID 504775, 2011; 3 h; 100 = double the neutral-control signal; activation, % at 12.5 µM;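 active = mean replicate activation of at least 60% and every replicate at or above 60%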
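System: LDL receptor-deficient CHO ldlA cells overexpressing murine SR-BI | Timing: 3 h uptake period with compound, 37 °C | Medium: HEPES-buffered (25 mM, pH 7.4) F12 plus 0.5% BSA | Dosing: Single-point compound dose | Signal: Bottom-read fluorescence, 550/595 nm | Read-out: Retained DiI signal reflecting DiI-HDL uptake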
AHR activator: AHR activators, primary screen, cell-based, luminescence, luciferase reporter, human; Aryl hydrocarbon receptor (Homo sapiens), P35869; AHR-responsive luciferase reporter cells; activation, % at 5 µM; 320,000 compounds, 2.5% hits; AID 2796, 2010; in the data active = activation above about 47%
Yeast superoxide: reduction of superoxide in aged yeast, primary screen, HTS; S. cerevisiae aged cells, superoxide DHE fluorescence; stronger effect = lower value; superoxide response (% of plate mean), % at 10 µM; 330,000 compounds, 0.18% hits;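 active = superoxide response under a set limit, about three screen SD below normal, cut at about 65% in these data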;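 also: yeast aged for seven days with compound at 30 °C before DHE staining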
SMARCA2 activ: SMARCA2 (BRM) function activators, primary screen, cell-based, luminescence, high throughput; MG213 cells, MMTV-luciferase reporter, dexamethasone, overnight; activation, % at 9.1 µM; 370,000 compounds, 1% hits; in the data active = activation above about 7.8%
CR mimetic CP: superoxide lowering in aged yeast cells, confirmation, cherry picked compounds | shares compounds with Yeast superoxide | S. cerevisiae aging, superoxide DHE fluorescence; stronger effect = lower value | superoxide response (% of plate), % at 10 µM | 850 compounds, 1% hits;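 active = superoxide signal below 65% of the plate average of sample wells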;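 also: cells aged with compound for 7 days at 30 degrees C before staining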
DHE fluor count: DHE quenching or ROS scavenging interference in aged yeast, artefact control for yeast caloric restriction mimetic project, S. cerevisiae BY4741, flow cytometry. shares compounds with Yeast superoxide. DHE fluorescence; stronger effect = lower value. fluorescence response, % at 10 µM. 850 tested, under 10 active. AID 435000, 2010;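 active = fluorescence response below 15%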;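 also: lower means stronger quenching of DHE signal or ROS scavenging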
Numbers stand for hits.

`Cc1c(C(=O)N2CCN(c3cccc(Cl)c3)CC2)cccc1[N+](=O)[O-]` gave SR-BI HDL uptake inactive, Hep lipid drop inactive, SR-BI uptake up inactive, AHR activator inactive, Yeast superoxide inactive, SMARCA2 activ inactive, CR mimetic CP inactive and DHE fluor count inactive.
Screening COCc1cc(N2CCN(C(=O)OC(C)(C)C)C[C@H]2C)ccc1Br returned SMARCA2 activ inactive.
O=C(Cn1cnc2ccccc2c1=O)N1CCN(Cc2ccc(F)cc2)CC1 was read as SMARCA2 activ inactive.
For CC1CCC2(CC1)CCN(CCCOC(=O)Nc1cccc(C(F)(F)F)c1)C2=O (configuration not stated) the results were SMARCA2 activ inactive.
`CN[C@H]1C[C@H]2c3[nH]c4c(-c5ccccc5)cccc4c3CCN2C[C@H]1[C@H](C)O` gave SMARCA2 activ inactive.
COc1cc(OC)cc(C(=O)Nc2ccc(CN3CCCCC3)cc2)c1 was read as SR-BI HDL uptake inactive, Hep lipid drop inactive, SR-BI uptake up inactive, AHR activator inactive, Yeast superoxide inactive and SMARCA2 activ inactive.
Screening NNc1nc(-c2ccccc2)c2cc(Br)ccc2n1 returned SR-BI HDL uptake inactive, Hep lipid drop inactive, SR-BI uptake up inactive, AHR activator inactive, Yeast superoxide inactive and SMARCA2 activ inactive.
`Cc1ccc2nc(SCC(=O)Nc3ccc4c(c3)OCCO4)[nH]c2c1` gave SR-BI HDL uptake inactive, Hep lipid drop inactive, SR-BI uptake up inactive, AHR activator inactive, Yeast superoxide inactive and SMARCA2 activ inactive.
Screening CCCCN1CC(COc2ccc(OC)cc2)OCCS1(=O)=O (configuration not stated) returned SMARCA2 activ inactive.
COc1ccc(CNC(=O)C2CCN(S(=O)(=O)N3CCC4(CC3)OCCO4)CC2)c(OC)c1 was read as SR-BI HDL uptake inactive, Hep lipid drop inactive, SR-BI uptake up inactive, AHR activator inactive, Yeast superoxide 62.7, SMARCA2 activ inactive, CR mimetic CP inactive and DHE fluor count inactive.
For NS(=O)(=O)c1ccc(CCNC(=O)C(=O)NCC2OCCN2S(=O)(=O)c2cc(F)ccc2F)cc1 (configuration not stated) the results were SR-BI HDL uptake inactive, Hep lipid drop inactive, SR-BI uptake up inactive, AHR activator inactive, Yeast superoxide 63.0, SMARCA2 activ inactive, CR mimetic CP inactive and DHE fluor count inactive.
`COc1ccc(N2CCN(C(=O)c3ccc(SC)cc3OC)CC2)cc1` gave SR-BI HDL uptake inactive, Hep lipid drop inactive, SR-BI uptake up inactive, AHR activator inactive, Yeast superoxide inactive and SMARCA2 activ inactive.
For O=C(/C=C(\Nc1ccc(Br)c(F)c1)c1ccccc1)c1ccccc1 the results were SMARCA2 activ inactive.
For Cc1ccc(S(=O)(=O)N(CC(=O)Nc2ccc(C(N)=O)cc2)C(=O)N2CCN(C)CC2)cc1 the results were SR-BI HDL uptake inactive, SR-BI uptake up inactive, AHR activator inactive, Yeast superoxide 65, SMARCA2 activ inactive, CR mimetic CP inactive and DHE fluor count inactive.
For CCCc1cc(C(=O)Nc2cccc([N+](=O)[O-])c2)cs1 the results were SR-BI HDL uptake inactive, Hep lipid drop inactive, SR-BI uptake up inactive, AHR activator inactive, Yeast superoxide 64.9, SMARCA2 activ inactive, CR mimetic CP inactive and DHE fluor count inactive.
`Cc1ccc(NC(=O)N(Cc2cccs2)Cc2cc3cc4c(cc3[nH]c2=O)OCO4)cc1` gave Hep lipid drop inactive, AHR activator inactive, Yeast superoxide inactive and SMARCA2 activ inactive.
For CSc1ncc(Cl)c(C(=O)Nc2cccc(Cl)c2)n1 the results were SR-BI HDL uptake inactive, Hep lipid drop inactive, SR-BI uptake up inactive, AHR activator 54.6, Yeast superoxide inactive, SMARCA2 activ inactive, CR mimetic CP inactive and DHE fluor count inactive.
Screening CCOC(=O)C(CC)n1cnc2c(nnn2-c2cccc(OC)c2)c1=O (configuration not stated) returned SR-BI HDL uptake inactive, Hep lipid drop inactive, SR-BI uptake up inactive, AHR activator inactive, Yeast superoxide 65, SMARCA2 activ inactive, CR mimetic CP inactive and DHE fluor count inactive.
`O=C(CSc1nnc(-c2ccc(O)cc2)n1Cc1ccco1)N1CCc2ccccc2C1` gave SR-BI HDL uptake inactive, SR-BI uptake up inactive, AHR activator inactive, Yeast superoxide 60.4, SMARCA2 activ inactive, CR mimetic CP inactive and DHE fluor count inactive.
For CC(C)(C)S(=O)(=O)N1Cc2cc(CO)ccc2[C@@H]1CCO the results were SMARCA2 activ inactive.
O=C(CN(c1ccc2c(c1)OCCO2)S(=O)(=O)c1ccccc1)NCc1ccc(Cl)cc1 was read as SR-BI HDL uptake inactive, Hep lipid drop inactive, SR-BI uptake up inactive, AHR activator inactive, Yeast superoxide 62, SMARCA2 activ inactive, CR mimetic CP inactive and DHE fluor count inactive.
Screening COc1cc(-n2c(N)c(C(=O)NCc3ccco3)c3nc4ccccc4nc32)cc(OC)c1OC returned SR-BI HDL uptake inactive, Hep lipid drop inactive, SR-BI uptake up inactive, AHR activator inactive, Yeast superoxide inactive and SMARCA2 activ inactive.
Screening COc1cc(C(=O)N2CCN(C(=O)c3cc(-c4ccccc4)n[nH]3)CC2)cc(OC)c1OC returned SR-BI HDL uptake inactive, Hep lipid drop inactive, SR-BI uptake up inactive, AHR activator inactive, Yeast superoxide 63.2, SMARCA2 activ inactive, CR mimetic CP inactive and DHE fluor count inactive.
For COc1cc(NC(=O)NCC2CCN(Cc3ccccc3Cl)CC2)cc(OC)c1OC the results were SR-BI HDL uptake inactive, Hep lipid drop inactive, SR-BI uptake up inactive, AHR activator inactive, Yeast superoxide 41, SMARCA2 activ inactive, CR mimetic CP inactive and DHE fluor count inactive.
For CCCc1nc2c(C)cc(Br)cn2c1Cc1cccc(Cl)c1 the results were SMARCA2 activ inactive.
Screening CC(=O)NCCc1ccc(C(=O)COC(=O)c2ccc(C)s2)cc1 returned SMARCA2 activ inactive.
`COc1ccc(/C=C2\SC(=S)N(CCCC(=O)Nc3ccc(C(=O)O)cc3)C2=O)cc1OC` gave SR-BI HDL uptake inactive, Hep lipid drop inactive, SR-BI uptake up inactive, AHR activator inactive, Yeast superoxide 63, SMARCA2 activ inactive, CR mimetic CP inactive and DHE fluor count inactive.
